From ChEMBL document CHEMBL3085702, “Synthesis and biological evaluation of 3-(trimethoxyphenyl)-2(3H)-thiazole thiones as combretastatin analogs” (Eur J Med Chem, 2013)
In brackets after ≈: the same amount, converted by molar mass. Activity calls are given as the source filed them. No cut-off for these calls is given here.

Columns and labels:
MDA-MB-231 = assay: Cytotoxicity against human MDA-MB-231 cells after 48 hrs by MTT assay; format: functional, cell-based; conditions: MDA-MB-231, 48 h
Summary of the method: (§1)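 Log-phase cells harvested by trypsinization, seeded 24 h, then exposed to a range of compound concentrations for 48 h; etoposide positive and DMSO negative controls, final DMSO below 2%. Cells kept at 37 °C, 5% CO2, humidified. MTT formazan absorbance read; % inhibition = (Abs control − Abs treated)/Abs control × 100; IC50 from concentration–response curves by regression.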

MCF7 [1] = assay: Cytotoxicity against human MCF7 cells after 48 hrs by MTT assay; format: functional, cell-based; conditions: MCF7, 48 h; summary of the method: as §1
T47D [2] = assay: Cytotoxicity against human T47D cells after 48 hrs by MTT assay; format: functional, cell-based; summary of the method: as §1
MCF7 [3] = assay: Induction of apoptosis in human MCF7 cells assessed as early apoptotic cells at IC50 using annexin V-PE/7-AAD double staining by flow cytometry (reference value: 4.88%); format: functional
MCF7 [4] = assay: Induction of apoptosis in human MCF7 cells assessed as late apoptotic cells at IC50 using annexin V-PE/7-AAD double staining by flow cytometry (reference value: 0.12%); format: functional
MCF7 [5] = assay: Induction of apoptosis in human MCF7 cells assessed as viable cells at IC50 using annexin V-PE/7-AAD double staining by flow cytometry (reference value: 95%); format: functional
MCF7 [6] = assay: Induction of apoptosis in human MCF7 cells assessed as necrotic cells at IC50 using annexin V-PE/7-AAD double staining by flow cytometry (reference value: 0%); format: functional
MCF7 [7] = assay: Induction of apoptosis in human MCF7 cells at IC50 after 24 hrs by acridine orange/ethidium bromide staining test; format: functional, cell-based
T47D [8] = assay: Induction of apoptosis in human T47D cells at IC50 after 24 hrs by acridine orange/ethidium bromide staining test; format: functional, cell-based
MRC5 [9] = assay: Selectivity index, ratio of IC50 for human MRC5 cells to IC50 for human MDA-MB-231 cells; format: functional
Summary of the method: (§2)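 Ratio of IC50 in non-tumoral MRC-5 cells to IC50 in the cancer line, both from the 48 h MTT assay.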

MCF7 [10] = assay: Selectivity index, ratio of IC50 for human MRC5 cells to IC50 for human MCF7 cells; format: functional; summary of the method: as §2
MRC5 [11] = assay: Selectivity index, ratio of IC50 for human MRC5 cells to IC50 for human T47D cells; format: functional; summary of the method: as §2
MRC5 [12] = assay: Cytotoxicity against human MRC5 cells after 48 hrs by MTT assay; format: cell-based; conditions: MRC5, 48 h; summary of the method: as §1
Ovis aries = species on record: Ovis aries; assay: Inhibition of sheep brain tubulin polymerization assessed as reduction of microtubule assembly
[13] = Inhibition of sheep brain tubulin polymerization assessed as reduction of microtubule assembly after 30 mins by UV-visible spectrophotometry

| SMILES | IC50 (MDA-MB-231) [µg/mL] | IC50 (MCF7 [1]) [µg/mL] | IC50 (T47D [2]) [µg/mL] | also measured |
| --- | --- | --- | --- | --- |
| COc1ccc(C(=O)CSC(=S)Nc2cc(OC)c(OC)c(OC)c2)cc1 | 16.4 (≈ 40.2 µM) | 18.6 (≈ 45.6 µM) | 29.9 (≈ 73.4 µM) |  |
| COc1cc(-n2c(-c3ccc(O)c(O)c3)csc2=S)cc(OC)c1OC | 29.8 (≈ 76.1 µM) | > 100 | 24.9 (≈ 63.6 µM) |  |
| COc1ccc(-c2csc(=S)n2-c2cc(OC)c(OC)c(OC)c2)cc1 | 53.8 (≈ 138 µM) | > 100 | > 100 |  |
| COc1cc(-n2c(-c3ccc(Br)cc3)csc2=S)cc(OC)c1OC | 58 (≈ 132 µM) | > 100 | > 100 |  |
| COc1cc(-n2c(-c3ccc(C)cc3)csc2=S)cc(OC)c1OC | 11.8 (≈ 31.6 µM) | 19.7 (≈ 52.7 µM) | 16.3 (≈ 43.6 µM) | Activity (MCF7 [3]): 66.47%; Activity (MCF7 [4]): 0.26%; Activity (MCF7 [5]): 33.24%; Activity (MCF7 [6]): 0.02%; Activity (MCF7 [7]): Active; Activity (T47D [8]): Active; Ratio IC50 (MRC5 [9]): >5; Ratio IC50 (MCF7 [10]): >5; Ratio IC50 (MRC5 [11]): >5; IC50 (MRC5 [12]): > 100 µg/mL; inhibition (Ovis aries): Dose-dependent effect; pIC50 [13]: 4.14 |
| COc1ccc(-n2c(-c3ccccc3)csc2=S)cc1OC | 19.1 (≈ 58 µM) | 17.6 (≈ 53.4 µM) | 33.1 (≈ 100 µM) |  |
| COc1cc(N2C(=S)SCC2(O)c2ccc(Cl)cc2Cl)cc(OC)c1OC (racemic) | 14.5 (≈ 32.5 µM) | 9.6 (≈ 21.5 µM) | 16.9 (≈ 37.9 µM) | Activity (MCF7 [3]): 51.67%; Activity (MCF7 [4]): 0.02%; Activity (MCF7 [5]): 48.32%; Activity (MCF7 [6]): 0%; Activity (MCF7 [7]): Active; Activity (T47D [8]): Active; IC50 (MRC5 [12]): 47.3 µg/mL (≈ 106 µM) |
| COc1cc(-n2c(-c3ccc(Cl)cc3Cl)csc2=S)cc(OC)c1OC | 49 (≈ 114 µM) | 23.6 (≈ 55.1 µM) | 43.4 (≈ 101 µM) |  |
| COc1cc(-n2c(-c3ccc(-c4ccccc4)cc3)csc2=S)cc(OC)c1OC | > 100 | 45.3 (≈ 104 µM) | > 100 |  |
| COc1cc(-n2c(-c3ccccc3)csc2=S)cc(OC)c1OC | 52 (≈ 145 µM) | > 100 | 31.6 (≈ 87.9 µM) |  |
| COc1cc(N2C(=S)SCC2(O)c2ccc(Br)cc2)cc(OC)c1OC (racemic) | 15.1 (≈ 33.1 µM) | 16.5 (≈ 36.2 µM) | 16.3 (≈ 35.7 µM) |  |
| COc1cc(-n2c(-c3ccc(O)cc3)csc2=S)cc(OC)c1OC | 22.9 (≈ 61 µM) | 35.1 (≈ 93.5 µM) | 26.4 (≈ 70.3 µM) |  |
| COc1cc(-n2c(-c3ccc(F)cc3)csc2=S)cc(OC)c1OC | 19.5 (≈ 51.7 µM) | 38.5 (≈ 102 µM) | 38.9 (≈ 103 µM) |  |
| COc1cc(-n2c(-c3ccc(Cl)cc3)csc2=S)cc(OC)c1OC | > 100 | > 100 | > 100 |  |
| COc1ccc(-n2c(-c3ccccc3)csc2=S)cc1 | 36.8 (≈ 123 µM) | 88.5 (≈ 296 µM) | 23.2 (≈ 77.5 µM) |  |
| COc1cc([C@@H]2c3cc4c(cc3[C@@H](O[C@@H]3O[C@@H]5CO[C@@H](C)O[C@H]5[C@H](O)[C@H]3O)[C@H]3COC(=O)[C@H]23)OCO4)cc(OC)c1O [ETOPOSIDE] | 7.2 (≈ 12.2 µM) | 9.4 (≈ 16 µM) | 8.2 (≈ 13.9 µM) | Activity (MCF7 [3]): 16.6%; Activity (MCF7 [4]): 0.01%; Activity (MCF7 [5]): 83.39%; Activity (MCF7 [6]): 0% |
